These results are taken from ChEMBL document CHEMBL4513216, “Probing the Open Global Health Chemical Diversity Library for Multistage-Active Starting Points for Next-Generation Antimalarials” (ACS Infect Dis, 2020).

Molecules are shown by their SMILES.

This data set in a line: Toxicity liver stage against HepG2, at 10uM. Conditions: human, HepG2-A16-CD81EGFP cells; read-out: INHIBITION
The format is cell-based. Set-up: test concentration 10 uM, cell line HepG2-A16-CD81EGFP. In outline: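 Uninfected HepG2-A16-CD81EGFP cells, 3 × 10^3 per well, 1536-well, plated on prespotted compound at 10 μM final, parasite-free screening media added to match infected plates; puromycin 10 μM positive, DMSO 0.5% negative; run in parallel with 48 h PbLuc assay at 37 °C, 5% CO2; viability by CellTiter-Glo luminescence, normalized to controls.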
Take `CCN(CC)CCNC(=O)c1ccc(-n2ccc3ccccc32)s1`: the cytotoxicity at 10 µM amounted to 8.01%.
In the case of `Cc1cc2c(N)nc(=O)n(CC(=O)Nc3cccc(Cl)c3)c2s1`, the cytotoxicity at 10 µM was -3.14%.
As for `COc1cccc(C(=O)NCC(c2cccn2C)N2CCCC2)c1OC` (stereo unspecified), the figure is -2.4%.
To `O=C1NC(c2ccccc2)=N[C@@]12CC[C@@H]1CN(S(=O)(=O)C3CC3)C[C@@H]12` belongs 9.91%; to `CN(C)c1nc2n(c(=O)n1)CCN2C(=O)Nc1cccc(Cl)c1`, 8.19%.
To `CCN1CCN(C(=O)c2cc(NC(=O)c3ccccc3)n(C)n2)CC1` belongs 8.91%; to `Cn1nc(C(=O)NC2CC2)cc1NC(=O)C1CC1`, -4.02%.
In the case of `CCn1nc(C)c(C(=O)NCc2csc(C3CC3)n2)c1C`, the cytotoxicity at 10 µM came to 20.5%.
To `Cn1nccc1CN1CCOC(c2cccc(Nc3ccccn3)n2)C1` (stereo unspecified) belongs 23.9%.
As for `Cc1cc(-c2cnc(N3CCC(C(N)=O)CC3)nc2C(C)C)on1`, the cytotoxicity at 10 µM came to 72.2%.
As for `Nc1nccnc1CC1CCCN(Cc2ccnc3ccccc23)C1` (stereo unspecified), the figure is 24.7%.
To `Cc1cccnc1CN1CC[C@H](Oc2cccc(F)c2)[C@@](C)(O)C1` belongs -5.77%; to `Cc1csc(C(=O)N2CCC(O)(CN3CCc4ccccc4C3)C2)c1` (stereo unspecified), -1.22%.
As for `COc1cccc(-c2noc(C3CCN(Cc4ccncc4)C3)n2)c1` (stereo unspecified), the figure is 25.9%; as for `CN1CCCC1c1cccc(Cc2ccccc2F)n1` (stereo unspecified), 7.31%.
Turning to `O=C(CCC1CCCC1)NCc1nnc2ccccn12`, the cytotoxicity at 10 µM was 2.52%.
As for `Cc1ncc(CN2CCC(c3ccnn3C)CC2)n1-c1ccccc1`, the figure is 19.1%; as for `CC(C)(C)CC1CCCN1Cc1nc(-c2ccco2)no1` (stereo unspecified), 4.11%; as for `COC(=O)CN(C(=O)C(C)c1c(F)cccc1F)c1cccc(C)n1` (stereo unspecified), -2.8%.
To `COC(=O)C(CNC(=O)Nc1nncs1)Cc1cccc(C)c1` (stereo unspecified) belongs 6.53%; to `NC(=O)CCC1CCCN(c2ccnc3cc(F)ccc23)C1` (stereo unspecified), 14.6%.
Regarding `COc1cccc(NC(=O)N2CCC(O)(C(F)(F)F)C2)c1` (stereo unspecified), the cytotoxicity at 10 µM is 3.2%.
To `Cc1nc(CNC2CCc3nc(C(C)C)nn3C2)oc1C` (stereo unspecified) belongs -4.1%; to `CCc1nsc(N2CCN(CC(=O)NCc3cccnc3)CC2)n1`, -4.52%; to `COc1cccc(C(=O)NCc2ccccc2S(=O)(=O)N(C)CCO)c1`, -4.73%.
To `CCc1ccc(C2COCCN2C(=O)Nc2ccc(C(N)=O)c(Cl)c2)o1` (stereo unspecified) belongs 2.42%.
To `Cc1cc(C)n(CC2CCCCN2CC(=O)Nc2nccs2)n1` (stereo unspecified) belongs 10.1%; to `CCn1ccnc1CN1CCN(c2nc(C)cc(OC)n2)CC1`, -5.48%; to `Cc1nc(C(C)(C)NC(=O)Nc2ccc(C#N)cc2)no1`, 13%.
Take `CC(C)c1nc(CNC2CCCN(c3cccnn3)C2)no1` (stereo unspecified): the cytotoxicity at 10 µM stood at 7.68%.
Take `Cc1cc(C)n(C2CN(CC(=O)N(C)Cc3ccsc3)C2)n1`: the cytotoxicity at 10 µM was -0.912%.
As for `COc1ccccc1NC(=O)N(CCO)Cc1ccsc1`, the figure is -1.05%; as for `CC(C)(C)c1cnc(CN(Cc2cccnc2)CC2CCCO2)o1` (stereo unspecified), 5.82%.
To `CC(C)c1ccc(C(N)c2cccs2)cc1` (stereo unspecified) belongs 15.4%.
As for `CN(Cc1ccc(N(C)C)cc1)C(=O)CSc1ccc(Br)cc1`, the figure is 45.6%.
For the compound `Cc1nn(CCC#N)c(C)c1CCC(=O)N(C)Cc1ccc(F)cc1F`, the cytotoxicity at 10 µM is -1.31%.
To `Cc1n[nH]cc1CNC1CCN(c2cccc(C(F)(F)F)c2)CC1` belongs -64.8%.
For `CC(c1ccccc1)N(C)C(=O)CN1CCCc2cc(F)cc(F)c21` (stereo unspecified), the cytotoxicity at 10 µM turned out to be 27.3%.
As for `CC(C)n1cnnc1C1CCCN(S(=O)(=O)CC2CCCC2)C1` (stereo unspecified), the cytotoxicity at 10 µM was -11.7%.
As to `CC(C)CC(NC(=O)CSc1ccc(F)c(Cl)c1)C(=O)O` (stereo unspecified), the cytotoxicity at 10 µM was -46%.
As for `CC(C)c1nc(COc2cccc3c2NC(=O)CO3)cs1`, the figure is 35.8%; as for `CN1CCCc2ccc(S(=O)(=O)NC(=O)C3CC=CC3)cc21`, 2.84%; as for `CNC(=O)c1[nH]nc2ccc(I)cc12`, -61.9%.
For `CN(C)c1ncc(CNC(=O)Nc2ccc(C(F)(F)F)cc2)n1C`, the cytotoxicity at 10 µM was -49.9%.
`CC(C)(C)C(=O)c1ccsc1NC(=O)CCNC(=O)c1ccco1`: the cytotoxicity at 10 µM is -52.7%.
With `Cc1cccc(CN2CCC3(CC(C(=O)NCC(C)C)=NO3)C2)c1` (stereo unspecified), the cytotoxicity at 10 µM is 4.66%.
As for `c1ccc(CCN2C[C@@H]3OCCN(c4ncccn4)[C@@H]3C2)cc1`, the figure is -74.1%.
As for `COCCC(=O)N1CCc2nc(N3CCOCC3)nc(NC(C)C)c2C1`, the figure is -108%; as for `COc1cc(N2C[C@H]3CCC[C@@H](CN4CCCC4)[C@H]3C2)ncn1`, -79%; as for `Cn1cc(CNCC2(N3CCCCC3)Cc3ccccc3C2)cn1`, -3.07%.
As for `Cc1cc2c(N3CCC(N(C)Cc4cnn(C)c4)CC3)ncnc2s1`, the figure is -1.13%.
On to `Cc1ccc2nc(C)cc(C(=O)N3C[C@H]4CCC[C@@]4(CO)C3)c2c1`, for which the cytotoxicity at 10 µM turned out to be 2.53%.
To `CCC(CO)N(Cc1ccccn1)Cc1c[nH]nc1-c1ccc(F)cc1` (stereo unspecified) belongs -1.83%; to `CCCn1ncc(-c2ccnc(NC3CCCc4ccccc43)n2)c1C` (stereo unspecified), 20.6%.
To `c1cc(-c2cscn2)cc(N2CCC(NCCc3cccs3)CC2)c1` belongs 8.65%; to `COc1cccc(OC2CN(C(=O)c3cc(CC(C)C)nn3C)C2)c1`, 53.2%; to `Cc1nc[nH]c1CN1CCCC12CCN(c1nc3ccccc3s1)CC2`, -0.369%.
To `CCCNCc1ccc(-c2ccnc3[nH]ccc23)cc1` belongs 66%; to `COc1ccc(C(=O)NC2CC2)c(OC2CCN(C(C)CO)CC2)c1` (stereo unspecified), -7.71%; to `CCn1cc(-c2cc(-c3cc(CN(C)C)cs3)nc(N)c2C#N)c(C)n1`, 0.184%.
For `Cc1ccc(NCCCNC(=O)C2CCCN(Cc3ccco3)C2)nc1` (stereo unspecified), the cytotoxicity at 10 µM turned out to be 3.15%.
To `CCC(C)CN1CCC(n2cc(C3CCCCC3)nn2)CC1` (stereo unspecified) belongs -2.9%; to `CCCN1CCC(Nc2cc(-c3ccccc3)ccc2OC)CC1`, 0.906%.
`CC(=O)c1ccc(N2CCCC(CO)(Cc3ccccc3C)C2)nc1` (stereo unspecified): the cytotoxicity at 10 µM is 10.1%.
As to `CNC(=O)CCC(=O)N1CCOC(c2ccc3cc(OC)ccc3c2)C1` (stereo unspecified), the cytotoxicity at 10 µM came out at 3.85%.
On to `Cc1nc2c(c(NCc3nc4ccccc4s3)n1)CCNCC2`, for which the cytotoxicity at 10 µM is -37.8%.
Consider `Cc1ccccc1CN(Cc1ccc(S(C)(=O)=O)cc1)CC(C)C`, for which the cytotoxicity at 10 µM is 16.6%.
`CC(CN1CCCCCC1)NCc1nncn1C1CCCCC1` (stereo unspecified): the cytotoxicity at 10 µM is -5.59%.
As for `Cc1csc2c(N3CCC(Cn4cc(C(C)(C)O)nn4)CC3)ncnc12`, the figure is 29.9%; as for `Nc1nc2c(c(NCc3nccs3)n1)CCN(CC1CCCC1)CC2`, 4.36%; as for `O=C1CN(Cc2cnc3c(-c4ccccc4)cnn3c2)CCCN1`, 3.32%.
To `COc1ccc(F)c(CN2CCCC3(CCN(C4CCOCC4)C3)C2)c1` (stereo unspecified) belongs -1.48%; to `Cc1nc(N(C)C2CCCCC2)ncc1C(C)NC(=O)c1cccnc1` (stereo unspecified), -105%; to `Cn1cnnc1CN1CCC2(CCC(=O)N(Cc3ccccc3)C2)CC1`, 7.8%.
To `Nc1cc(N2CCC(c3cc(Cc4ccccc4)n[nH]3)CC2)ccn1` belongs 24.6%; to `CCC(C)N(Cc1cc(C)n[nH]1)Cc1ccccc1Cl` (stereo unspecified), 6.65%; to `Cc1cnc(C)c(N2CCN(Cc3ccc(C)c(C)c3)CC2)n1`, 6.68%.
For the compound `Cc1ncsc1CN1C[C@H](NC(=O)C2CCOCC2)[C@@H](C(C)C)C1`, the cytotoxicity at 10 µM was determined as 6.67%.
To `Cc1cc(CC2COc3ccccc3C2)cnc1N` (stereo unspecified) belongs 0.873%; to `CC(C)c1cc(CN2CCC(N)CC2)no1`, -8.24%.
As to `CCc1nc(C)cn1C(=O)Nc1ccc(F)cc1`, the cytotoxicity at 10 µM was 11.1%.
To `c1cnc(-c2nc(CN3CCN(CC4CC4)CC3)cs2)nc1` belongs -10.1%; to `COc1cc(CNCc2c(C)nn(CC(C)C)c2N(C)C)ccn1`, -9.3%; to `Cc1ccc(S(=O)(=O)Nc2ccc(=O)n(C)c2)c(Br)c1`, 0.802%.
To `c1ccc2sc(CN3CCCC3c3noc(C4CC4)n3)nc2c1` (stereo unspecified) belongs -9.88%; to `c1ccc2c(N3CCCC3Cn3cccn3)ncnc2c1` (stereo unspecified), 7.94%; to `N#Cc1ccc(NCCNc2ccc(C(F)(F)F)cn2)nc1`, 73%.
On to `CCOc1cc(CN[C@@H]2COC[C@H]2Cc2cc(C)no2)ccc1O`, for which the cytotoxicity at 10 µM turned out to be 14.8%.
To `O=C([C@H]1C[C@H]2OCC[C@H]2N(CC2CCOCC2)C1)N1CCCC1` belongs -0.972%; to `COc1c(CNC2CCOc3c(Cl)cccc32)c(C)nn1C` (stereo unspecified), 28.9%; to `CS(=O)(=O)N1Cc2ccnn2CC(C(=O)NCc2cccnc2)C1` (stereo unspecified), -88.9%.
Turning to `Cc1ncccc1NC(=O)[C@H]1C[C@@H]2CCN(Cc3ccsc3)C[C@H]2O1`, the cytotoxicity at 10 µM was -79.1%.
With `Cc1nc(CN2CCC3(CC2)CCN(C(=O)c2cscn2)C3)cs1`, the cytotoxicity at 10 µM is -71.9%.
Consider `Cc1ccc(C(=O)N2CC[C@@H]3[C@H]2CCC(=O)N3CCN(C)C)cn1`, for which the cytotoxicity at 10 µM was -0.726%.
As for `Cc1ccc(C(=O)N2CCC3(CCN3c3ncccn3)C2)cn1` (stereo unspecified), the figure is -135%; as for `CCC1=NN2C(=N)C(=Cc3cccn3-c3ccc(Cl)cc3)C(=O)N=C2S1`, 7.92%.
